Data on five compounds can be found in ChEMBL document CHEMBL2046365, “Total synthesis and antifungal activity of (2S,3R)-2-aminododecan-3-ol” (2012).

What all share (format): functional
The test system of one assay is Candida parapsilosis. Nature of the assay: Antifungal activity against Candida parapsilosis MTCC 1744 after 24 hrs by well diffusion method. The procedure, abridged:
(§1)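 Well diffusion on Mueller-Hinton agar plates, each surface-seeded with 0.1 mL of an MTCC Candida reference strain suspension at 1.5 × 10⁸ cfu/mL (0.5 McFarland). Compound added to 6.0 mm cork-bored wells at 300–1.4 per well; methanol well as negative control. Plates incubated 24 h at 30 °C. MIC taken as the lowest concentration giving an inhibition zone. Duplicates, mean reported.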

The next assay concerns [Candida] aaseri. Description: Antifungal activity against Candida aaseri MTCC 1962 after 24 hrs by well diffusion method. The procedure, abridged: as §1
A general note: In agar diffusion tests the substance spreads into inoculated agar from a disc or well.

Assay [1] deals with Nakaseomyces glabratus. Nature of the assay: Antifungal activity against Candida glabrata MTCC 3019 after 24 hrs by well diffusion method. The procedure, abridged:
as §1

For assay [2], the system named is Candida albicans. Nature of the assay: Antifungal activity against Candida albicans MTCC 183 after 24 hrs by well diffusion method. The method in brief: as §1
In assay [3] the test system is Candida albicans. Nature of the assay: Antifungal activity against Candida albicans MTCC 7315 after 24 hrs by well diffusion method. The method in brief:
as §1

Assay [4] has as its system Candida albicans. Nature of the assay: Antifungal activity against Candida albicans MTCC 3958 after 24 hrs by well diffusion method. The procedure, abridged: as §1
Assay [5] has as its system Candida albicans. Nature of the assay: Antifungal activity against Candida albicans MTCC 854 after 24 hrs by well diffusion method. The procedure, abridged:
as §1

Assay [6] relates to Candida albicans. Description: Antifungal activity against Candida albicans. The procedure, abridged: as §1
In assay [7] the test system is Nakaseomyces glabratus. Description: Antifungal activity against Candida glabrata. The method in brief:
as §1

Where [8] appears, read: Lodderomyces parapsilosis, MTCC 1744, 24 h.
Where [9] appears, read: Yamadazyma aaseri, MTCC 1962, 24 h.

In brackets after ≈: the same amount, converted by molar mass.

For the compound `OC(Cn1cncn1)(Cn1cncn1)c1ccc(F)cc1F` [FLUCONAZOLE], the MIC was 18.8 µg/mL (≈ 61.4 µM) in the assay on Candida parapsilosis (setting [8]); 75 µg/mL (≈ 245 µM) in [Candida] aaseri (setting [9]); 75 µg/mL (≈ 245 µM) with Nakaseomyces glabratus [1] (MTCC 3019, 24 h); 37.5 µg/mL (≈ 122 µM) in the assay on Candida albicans [2] (MTCC 183, 24 h); 37.5 µg/mL (≈ 122 µM) in the assay on Candida albicans [3] (MTCC 7315, 24 h); 75 µg/mL (≈ 245 µM) in the assay with Candida albicans [4] (MTCC 3958, 24 h). This compound also yielded a minimum inhibitory concentration (MIC) with Candida albicans [5] (MTCC 854, 24 h) of 37.5 µg/mL (≈ 122 µM).

Regarding `C[C@@H]1[C@H](O)[C@@H](C)/C=C/C=C/C=C/C=C/C=C/C=C/C=C/[C@H](O[C@@H]2O[C@H](C)[C@@H](O)[C@H](N)[C@@H]2O)C[C@@H]2O[C@](O)(C[C@@H](O)C[C@@H](O)[C@H](O)CC[C@@H](O)C[C@@H](O)CC(=O)O[C@H]1C)C[C@H](O)[C@H]2C(=O)O` [AMPHOTERICIN B], the MIC in the assay on Candida parapsilosis (setting [8]) amounted to 300 µg/mL (≈ 325 µM); in assay [Candida] aaseri (setting [9]), 300 µg/mL (≈ 325 µM); against Nakaseomyces glabratus [1] (MTCC 3019, 24 h), 300 µg/mL (≈ 325 µM); against Candida albicans [2] (MTCC 183, 24 h), 300 µg/mL (≈ 325 µM); against Candida albicans [3] (MTCC 7315, 24 h), 300 µg/mL (≈ 325 µM); against Candida albicans [4] (MTCC 3958, 24 h) it was 300 µg/mL (≈ 325 µM). Moreover, the lowest concentration to inhibit growth against Candida albicans [5] (MTCC 854, 24 h) (MIC) was 300 µg/mL (≈ 325 µM).

Take NYSTATIN: the MIC (against Candida parapsilosis; in assay [Candida] aaseri; with Nakaseomyces glabratus [1]; against Candida albicans [2]; against Candida albicans [3]; in the assay on Candida albicans [4]) was 150 µg/mL in each case. Also, in the assay on Candida albicans [5], the MIC is 150 µg/mL.

With `Clc1ccc(COC(Cn2ccnc2)c2ccc(Cl)cc2Cl)c(Cl)c1` (configuration not stated) [MICONAZOLE], the MIC was found to be 9.9 µg/mL (≈ 23.8 µM) against Candida parapsilosis (setting [8]); 9.9 µg/mL (≈ 23.8 µM) in [Candida] aaseri (setting [9]); 9.9 µg/mL (≈ 23.8 µM) against Nakaseomyces glabratus [1] (MTCC 3019, 24 h); 9.9 µg/mL (≈ 23.8 µM) with Candida albicans [2] (MTCC 183, 24 h); 9.9 µg/mL (≈ 23.8 µM) in the assay on Candida albicans [3] (MTCC 7315, 24 h); 9.9 µg/mL (≈ 23.8 µM) against Candida albicans [4] (MTCC 3958, 24 h). In the assay with Candida albicans [5] (MTCC 854, 24 h), this compound displayed an MIC of 9.9 µg/mL (≈ 23.8 µM).

`CCCCCCCCC[C@@H](O)[C@H](C)N`: the MIC against Candida parapsilosis (setting [8]) came out at 4.9 µg/mL (≈ 24.3 µM); in [Candida] aaseri (setting [9]) it was 9.9 µg/mL (≈ 49.2 µM); with Nakaseomyces glabratus [1] (MTCC 3019, 24 h), 9.9 µg/mL (≈ 49.2 µM); against Candida albicans [2] (MTCC 183, 24 h), 9.9 µg/mL (≈ 49.2 µM); with Candida albicans [3] (MTCC 7315, 24 h), 9.9 µg/mL (≈ 49.2 µM); with Candida albicans [4] (MTCC 3958, 24 h), 19.8 µg/mL (≈ 98.3 µM). In addition, the MIC turned out to be 37.5 µg/mL (≈ 186 µM) against Candida albicans [5] (MTCC 854, 24 h); 0.7 µg/mL (≈ 3.48 µM) with Candida albicans [6]; 30 µg/mL (≈ 149 µM) against Nakaseomyces glabratus [7].

The MIC is the lowest concentration found to suppress growth. Low readings indicate a more susceptible organism, high ones a less susceptible organism.
